Assay results taken from ChEMBL document CHEMBL3297678, “New insights into the biological properties of Crocus sativus L.: chemical modifications, human monoamine oxidases inhibition and molecular modeling studies” (Eur J Med Chem, 2014).

Legend:
[1] = target: T1, Amine oxidase [flavin-containing] A (Homo sapiens, UniProt P21397); experiment: Inhibition of recombinant human MAO-A expressed in insect cells assessed as inhibition of oxidation of kynuramine to 4-hydroxyquinoline after 20 mins by fluorescence spectrophotometry
T1 sequence (P21397 whole entry): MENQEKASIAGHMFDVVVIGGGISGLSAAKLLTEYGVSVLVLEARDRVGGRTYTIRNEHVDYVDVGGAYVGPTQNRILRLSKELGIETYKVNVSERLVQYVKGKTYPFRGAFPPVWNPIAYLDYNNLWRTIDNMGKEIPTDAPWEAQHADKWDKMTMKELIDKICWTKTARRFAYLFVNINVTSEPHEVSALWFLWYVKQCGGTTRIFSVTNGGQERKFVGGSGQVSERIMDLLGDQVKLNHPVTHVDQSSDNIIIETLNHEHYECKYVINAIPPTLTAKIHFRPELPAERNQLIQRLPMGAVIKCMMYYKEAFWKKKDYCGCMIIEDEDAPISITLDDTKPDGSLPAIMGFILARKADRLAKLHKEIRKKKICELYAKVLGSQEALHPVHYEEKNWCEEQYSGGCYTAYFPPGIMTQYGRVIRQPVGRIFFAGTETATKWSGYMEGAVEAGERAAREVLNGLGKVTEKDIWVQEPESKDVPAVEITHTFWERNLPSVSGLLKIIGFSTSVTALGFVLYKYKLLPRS
Outline: (§1)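 Enzyme source was insect-cell microsomes carrying recombinant hMAO-A or hMAO-B. Kynuramine substrate was oxidized to 4-hydroxyquinoline in 100 mM potassium phosphate, pH 7.4, made isotonic with 20.2 mM KCl, with 4% DMSO and varied inhibitor concentrations. Product was read by fluorescence (ex 310/em 400 nm) against a linear calibration curve. Controls excluded inhibitor fluorescence or quenching. IC50 came from a one-site competition fit of initial rate versus log[inhibitor]; mean ± SD of triplicates.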

[2] = target: T2, Amine oxidase [flavin-containing] B (Homo sapiens, UniProt P27338); experiment: Inhibition of recombinant human MAO-B expressed in insect cells assessed as inhibition of oxidation of kynuramine to 4-hydroxyquinoline after 20 mins by fluorescence spectrophotometry; outline: as §1
T2 sequence (P27338 whole entry): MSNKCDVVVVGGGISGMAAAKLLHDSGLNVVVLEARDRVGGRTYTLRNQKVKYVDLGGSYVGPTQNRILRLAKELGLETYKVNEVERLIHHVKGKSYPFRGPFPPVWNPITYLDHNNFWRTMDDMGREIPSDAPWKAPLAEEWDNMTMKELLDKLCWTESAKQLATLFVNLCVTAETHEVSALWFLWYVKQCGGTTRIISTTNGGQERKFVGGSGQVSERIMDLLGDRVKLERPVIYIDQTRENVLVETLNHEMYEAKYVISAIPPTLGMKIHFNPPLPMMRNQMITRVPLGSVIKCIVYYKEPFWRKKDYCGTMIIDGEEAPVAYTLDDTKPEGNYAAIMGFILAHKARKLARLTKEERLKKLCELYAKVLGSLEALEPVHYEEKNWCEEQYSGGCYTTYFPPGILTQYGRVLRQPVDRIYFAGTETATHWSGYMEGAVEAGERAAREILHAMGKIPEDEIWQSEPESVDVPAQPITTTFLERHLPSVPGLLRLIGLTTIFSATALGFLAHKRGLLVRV

Homo sapiens = organism: Homo sapiens; experiment: Selectivity ratio of IC50 for recombinant human MAO-B expressed in insect cells to IC50 for recombinant human MAO-A expressed in insect cells

Row | IC50 ([1]; read-out: IC50) [µM] | IC50 ([2]; read-out: IC50) [µM] | IC50 [1] | IC50 [2] | SMILES | Ratio IC50 (Homo sapiens)
1 | 9.93 | 0.1 | – | – | CC1=C(/C=N/Nc2nc(-c3cccc([N+](=O)[O-])c3)cs2)C(C)(C)CC=C1 | –
2 | 19.5 | 224 | – | – | CC1=C(/C=N/NC(=S)Nc2ccccc2)C(C)(C)CC=C1 | 11
3 | 56.8 | 74.5 | – | – | CC1=C(/C=N/NC(N)=S)C(C)(C)CC=C1 | –
4 | 164 | 111 | – | – | CC1=C(/C=N/NC(N)=O)C(C)(C)CC=C1 | –

The remaining lines, values behind:

Row | SMILES | IC50 ([1]; read-out: IC50) [µM] | IC50 ([2]; read-out: IC50) [µM] | IC50 [1] | IC50 [2] | Ratio IC50 (Homo sapiens)
5 | CC1=C(/C=N/N=C2\SCC(=O)N2Cc2ccccc2)C(C)(C)CC=C1 | 86.6 | 215 | – | – | –
6 | CC1=C(/C=N/N=C2/NC(=O)CS2)C(C)(C)CC=C1 | 132 | 168 | – | – | –
7 | CC1=C(C=O)C(C)(C)CC=C1 | – | – | Not Active | Not Active | –
8 | CC1=C(/C=N/N(C)C(N)=S)C(C)(C)CC=C1 | 93.2 | 117 | – | – | –
9 | CC(/C=C/C=C(\C)C(=O)O[C@@H]1O[C@H](CO[C@@H]2O[C@H](CO)[C@@H](O)[C@H](O)[C@H]2O)[C@@H](O)[C@H](O)[C@H]1O)=C\C=C\C=C(C)\C=C\C=C(/C)C(=O)O[C@@H]1O[C@H](CO[C@@H]2O[C@H](CO)[C@@H](O)[C@H](O)[C@H]2O)[C@@H](O)[C@H](O)[C@H]1O [CROCIN] | 170 | 128 | – | – | –
